# In ChEMBL document CHEMBL3244180, “Synthesis of branched-chain apiosylpyrimidines and their inhibition of lymphocyte proliferation” (1978):
# Activity calls are given as the source filed them. The calls are words filed in the database; no cut-off is given here.
# What was measured:
# MGL8 = experiment: Growth inhibition of human MGL8 cells at 5 uM after 48 hrs; format: functional, cell-based
# Method in brief: (§1)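 MGL-8 lymphoblasts seeded at 22 × 10⁴ cells/mL in stationary suspension in RPMI 1640 with 10% fetal calf serum, penicillin and streptomycin; 48 h at 37 °C; cells counted by Coulter counter; growth expressed as % of untreated control; significance tested (p < 0.01).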
# [1] = Growth inhibition of human MGL8 cells at 50 uM after 48 hrs relative to control; format: functional; conditions: MGL8, 48 h, read-out: GI; method in brief: as §1
# [2] = Growth inhibition of human MGL8 cells at 500 uM after 48 hrs relative to control; format: functional; conditions: MGL8, 48 h, read-out: GI; method in brief: as §1
# Human alphaherpesvirus 2 = experiment: Antiviral activity against HSV2 infected in BHK cells assessed as reduction of viral plaque at 4 uM after 24 hrs; format: functional
# Method in brief: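 BHK confluent monolayers in 24-well trays; supernatant removed and 50 μL virus dilution added per well; 2 h at 37 °C, 5% CO2, 100% humidity with intermittent agitation. Eagle's medium containing tryptose phosphate broth and calf serum then added; viral plaques counted after 24 h.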
# [3] = Immunosuppressive activity against PHA-stimulated proliferation in rat T-lymphocytes assessed as cell viability at 1 uM […] by [3H]thymidine incorporation method relative to control; format: functional; conditions: read-out: Activity
# [4] = Immunosuppressive activity against PHA-stimulated proliferation in rat T-lymphocytes assessed as cell viability at 100 uM after 6 days by [3H]thymidine incorporation method relative to control; format: functional; conditions: read-out: Activity
# Method in brief: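 Rat lymphocytes incubated 6 days at 37 °C with 100 μM compound; result expressed as percentage of viable lymphocytes.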
# T-cell = experiment: Immunosuppressive activity against PHA-stimulated proliferation in rat T-lymphocytes assessed as cell viability at 0.01 to 0.1 uM […] by [3H]thymidine incorporation method relative to control; format: functional, cell-based
# Staphylococcus aureus = experiment: Antibacterial activity against Staphylococcus aureus at 1 mg/ml; format: functional, organism-based
# Method in brief: (§2)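 Organisms grown on agar plates at 37 °C. Compound dissolved at 1 mg/mL in methanol, applied to a 2-cm disk, and the disk placed on agar streaked with the organism.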
# Bacillus subtilis = experiment: Antibacterial activity against Bacillus subtilis at 1 mg/ml; format: functional, organism-based; method in brief: as §2
# Micrococcus luteus = experiment: Antibacterial activity against Sarcina lutea at 1 mg/ml; format: functional, organism-based; method in brief: as §2
# Proteus vulgaris = experiment: Antibacterial activity against Proteus vulgaris at 1 mg/ml; format: functional, organism-based; method in brief: as §2
# [5] = tested on: Salmonella enterica subsp. enterica serovar Gallinarum; experiment: Antibacterial activity against Salmonella gallinarum at 1 mg/ml; format: functional, organism-based; method in brief: as §2
# Escherichia coli = experiment: Antibacterial activity against Escherichia coli at 1 mg/ml; format: functional, organism-based; method in brief: as §2
# Pseudomonas aeruginosa = experiment: Antibacterial activity against Pseudomonas aeruginosa at 1 mg/ml; format: functional, organism-based; method in brief: as §2
# Ralstonia solanacearum = experiment: Antibacterial activity against Pseudomonas solanacearum at 1 mg/ml; format: functional, organism-based
# Method in brief: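 Agar disk diffusion: test compound at 1 mg/mL in methanol, applied to a 2-cm disk laid on agar plates streaked with the organism.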
# Serratia marcescens = experiment: Antibacterial activity against Serratia marcescens at 1 mg/ml; format: functional, organism-based; method in brief: as §2
# [6] = tested on: Saccharomyces pastorianus; experiment: Antifungal activity against Saccharomyces pastorianus at 1 mg/ml; format: functional, organism-based; method in brief: as §2
# Neurospora crassa = experiment: Antifungal activity against Neurospora crassa at 1 mg/ml; format: functional, organism-based; method in brief: as §2
# Candida albicans = experiment: Antifungal activity against Candida albicans at 1 mg/ml; format: functional, organism-based; method in brief: as §2
SMILES,growth inhibition (GI) (MGL8),inhibition of growth at 50 µM [1],inhibition of growth at 500 µM [2],Activity (Human alphaherpesvirus 2),thymidine incorporation of control at 1 µM [3],viability at 100 µM [4],Activity (T-cell),Activity (Staphylococcus aureus),Activity (Bacillus subtilis),Activity (Micrococcus luteus),Activity (Proteus vulgaris),Activity [5],Activity (Escherichia coli),Activity (Pseudomonas aeruginosa),Activity (Ralstonia solanacearum),Activity (Serratia marcescens),Activity [6],Activity (Neurospora crassa),Activity (Candida albicans)
O=c1[nH]c(=O)n([C@@H]2O[C@H](CO)[C@@H](O)[C@H]2O)cc1Br,inactive,40%,11%,–,–,–,–,–,–,–,–,–,–,–,–,–,–,–,–
O=c1[nH]c(=O)n([C@@H]2OC[C@@](O)(CO)[C@H]2O)cc1I,inactive,24%,6%,inactive,–,–,–,–,–,–,–,–,–,–,–,–,–,–,–
Nc1ccn([C@@H]2O[C@H](CO)[C@@H](O)[C@@H]2O)c(=O)n1 [CYTARABINE],–,–,–,–,18%,76%,inactive,–,–,–,–,–,–,–,–,–,–,–,–
Cc1cn([C@@H]2OC[C@@](O)(CO)[C@H]2O)c(=O)[nH]c1=O,inactive,95%,83%,inactive,56%,89%,inactive,inactive,inactive,inactive,inactive,inactive,inactive,inactive,inactive,inactive,inactive,inactive,inactive
NC(=O)c1ncn([C@@H]2O[C@H](CO)[C@@H](O)[C@H]2O)n1 [RIBAVIRIN],–,–,–,–,127%,–,–,–,–,–,–,–,–,–,–,–,–,–,–
Nc1ncnc2c1ncn2[C@@H]1O[C@H](CO)[C@@H](O)[C@@H]1O [VIDARABINE],–,–,–,–,71%,94%,–,–,–,–,–,–,–,–,–,–,–,–,–
O=c1ccn([C@@H]2OC[C@@](O)(CO)[C@H]2O)c(=O)[nH]1,inactive,100%,72%,inactive,16%,90%,inactive,inactive,inactive,inactive,inactive,inactive,inactive,inactive,inactive,inactive,inactive,inactive,inactive
CC(=O)O[C@H]1[C@H](n2cc(Br)c(=O)[nH]c2=O)OC[C@@]12COC(=O)O2,–,–,–,–,–,–,–,inactive,inactive,inactive,inactive,inactive,inactive,inactive,inactive,inactive,inactive,inactive,inactive
Nc1ncnc2c1ncn2[C@@H]1OC[C@](O)(CO)[C@H]1O,–,–,–,–,159%,91%,inactive,–,–,–,–,–,–,–,–,–,–,–,–
CC(=O)O[C@H]1[C@H](n2cc(I)c(=O)[nH]c2=O)OC[C@@]12COC(=O)O2,–,–,–,–,–,–,–,inactive,inactive,inactive,inactive,inactive,inactive,inactive,inactive,inactive,inactive,inactive,inactive
O=c1[nH]c(=O)n([C@@H]2O[C@H](CO)[C@@H](O)[C@H]2O)cc1I,inactive,32%,9%,–,–,–,–,–,–,–,–,–,–,–,–,–,–,–,–
O=c1[nH]c(=O)n([C@@H]2OC[C@@](O)(CO)[C@H]2O)cc1Br,inactive,52%,13%,inactive,–,–,–,–,–,–,–,–,–,–,–,–,–,–,–
Nc1ncnc2c1ncn2[C@@H]1OC[C@@](O)(CO)[C@H]1O,–,–,–,42%,14%,85%,–,–,–,–,–,–,–,–,–,–,–,–,–
